What was measured:
[1] = target: T1, Amine oxidase [flavin-containing] A (Homo sapiens, UniProt P21397); assay: Inhibition of human recombinant MAO-A assessed as hydrogen peroxide production at 20 uM
T1 sequence (P21397 whole entry): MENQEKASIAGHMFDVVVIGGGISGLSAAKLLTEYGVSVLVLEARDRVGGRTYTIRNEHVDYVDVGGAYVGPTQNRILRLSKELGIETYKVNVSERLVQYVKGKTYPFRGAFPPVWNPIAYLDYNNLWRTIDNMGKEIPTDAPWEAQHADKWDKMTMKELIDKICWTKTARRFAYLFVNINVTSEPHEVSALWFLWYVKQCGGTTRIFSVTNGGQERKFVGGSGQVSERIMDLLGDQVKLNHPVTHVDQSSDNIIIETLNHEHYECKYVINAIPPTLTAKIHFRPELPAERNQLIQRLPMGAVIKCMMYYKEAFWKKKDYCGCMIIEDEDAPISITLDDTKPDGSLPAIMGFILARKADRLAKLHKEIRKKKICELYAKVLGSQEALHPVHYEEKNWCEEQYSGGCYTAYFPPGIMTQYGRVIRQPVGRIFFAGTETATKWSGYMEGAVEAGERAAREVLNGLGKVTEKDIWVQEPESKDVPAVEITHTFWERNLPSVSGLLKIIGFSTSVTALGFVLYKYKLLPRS
Procedure, shortened: (§1)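 Recombinant hMAO-A or hMAO-B microsomes came from baculovirus-infected BTI-TN-5B1-4 insect cells. Enzyme was set to 165 pmol p-tyramine/min (A 1.1 µg, B 7.5 µg protein). It was preincubated with compound in 0.05 M sodium phosphate, pH 7.4, for 15 min at 37 °C. Final 200 µM Amplex Red, 1 U/mL HRP and 1 mM p-tyramine started the reaction. H2O2 was read as resorufin fluorescence (ex 545/em 590 nm) over 15 min at 37 °C against vehicle controls.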

[2] = target: T2, Amine oxidase [flavin-containing] B (Homo sapiens, UniProt P27338); assay: Inhibition of human recombinant MAO-B assessed as hydrogen peroxide production at 20 uM
T2 sequence (P27338 whole entry): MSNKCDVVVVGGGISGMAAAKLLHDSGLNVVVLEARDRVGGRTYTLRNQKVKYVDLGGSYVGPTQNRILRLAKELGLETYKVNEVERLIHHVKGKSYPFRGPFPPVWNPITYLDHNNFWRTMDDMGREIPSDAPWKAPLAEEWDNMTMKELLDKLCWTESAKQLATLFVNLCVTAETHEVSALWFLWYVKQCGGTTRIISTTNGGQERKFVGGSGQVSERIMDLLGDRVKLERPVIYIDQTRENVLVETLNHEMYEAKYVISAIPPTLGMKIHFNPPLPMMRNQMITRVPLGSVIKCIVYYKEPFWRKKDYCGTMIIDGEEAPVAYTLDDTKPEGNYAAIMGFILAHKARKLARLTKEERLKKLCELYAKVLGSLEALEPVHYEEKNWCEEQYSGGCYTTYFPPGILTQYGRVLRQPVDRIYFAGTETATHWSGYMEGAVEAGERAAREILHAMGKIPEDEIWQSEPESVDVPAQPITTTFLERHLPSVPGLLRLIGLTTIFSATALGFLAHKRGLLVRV

[3] = target: T2, Amine oxidase [flavin-containing] B
[4] = species on record: Homo sapiens; assay: Selectivity index, ratio of inhibition of human recombinant MAO-A at 20 uM or 50 uM to IC50 for human recombinant MAO-B
[5] = target: T2, Amine oxidase [flavin-containing] B; assay: Inhibition of human MAO-B at 20 uM before washing
[6] = target: T2, Amine oxidase [flavin-containing] B; assay: Inhibition of human MAO-B at 20 uM after repeated washing
[7] = target: T1, Amine oxidase [flavin-containing] A; assay: Inhibition of human recombinant MAO-A assessed as hydrogen peroxide production at 1 mM
[8] = target: T1, Amine oxidase [flavin-containing] A; assay: Inhibition of human recombinant MAO-A assessed as hydrogen peroxide production at 50 uM; procedure, shortened: as §1
[9] = target: T2, Amine oxidase [flavin-containing] B; assay: Inhibition of human recombinant MAO-B assessed as hydrogen peroxide production at 1 mM
Procedure, shortened: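 Microsomal recombinant hMAO-B (baculovirus-infected BTI-TN-5B1-4 insect cells; 7.5 µg protein) preincubated with drug in 0.05 M sodium phosphate, pH 7.4, 15 min, 37 °C. Started with (final) 200 µM Amplex Red, 1 U/mL horseradish peroxidase, 1 mM p-tyramine. H2O2 read as resorufin fluorescence (ex 545/em 590 nm) over 15 min at 37 °C. Vehicle controls; five experiments.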

[10] = target: T2, Amine oxidase [flavin-containing] B; assay: Inhibition of human MAO-B at 5 uM before washing
[11] = target: T2, Amine oxidase [flavin-containing] B; assay: Inhibition of human MAO-B at 5 uM after repeated washing
[12] = target: T1, Amine oxidase [flavin-containing] A; assay: Inhibition of human recombinant MAO-A assessed as hydrogen peroxide production

SMILES | IC50 [1] | IC50 [3] [nM] | Ratio IC50 [4] | further results
COc1ccc(/C=C/C(=O)c2ccc(OCC=C(C)C)cc2O)cc1 | Not Active |  |  | IC50 [2]: Not Active
CC(C)=CCOc1ccc(C(=O)/C=C/c2ccccc2)c(O)c1 [CORDOIN] | Not Active | 18800 | > 1.1 | inhibition (INH) [5]: 54.32%; inhibition (INH) [6]: 58.51%
CC(C)=CCOc1ccc(C(=O)/C=C/c2ccc(C)cc2)c(O)c1 | Not Active | 1030 | > 19 | 
O=C(/C=C/c1ccc(OCc2ccccc2)cc1)c1ccc(F)cc1 | Not Active | 500 | > 40 | 
C#CCN(C)[C@H](C)Cc1ccccc1 [SELEGILINE] |  |  |  | IC50 [7]: Not Active
O=C(/C=C/c1ccc(Cl)cc1)c1ccc(O)cc1 |  | 31 | > 1610 | IC50 [8]: Not Active
O=C(NCCN1CCOCC1)c1ccc(Cl)cc1 [MOCLOBEMIDE] |  |  |  | IC50 [9]: Not Active
CS(=O)(=O)c1ccc(C(=O)/C=C/c2ccc(Cl)cc2)cc1 | Not Active | 470 | > 43 | 
COc1ccc(C(=O)/C=C/c2ccc(Cl)cc2)c(O)c1 |  |  |  | inhibition (INH) [10]: 59.13%; inhibition (INH) [11]: 60.26%
C#CCN(C)CCCOc1ccc(Cl)cc1Cl [CLORGILINE] |  |  |  | IC50 [7]: Not Active
CC(C)=CCOc1ccc(C(=O)/C=C/c2ccc(OCc3ccccc3)cc2)c(O)c1 | Not Active |  |  | IC50 [2]: Not Active
O=C(/C=C/c1ccccc1)c1ccccc1 [CHALCONE] | Not Active | 1410 | > 14 | 
O=C(/C=C/c1ccc(Cl)cc1)c1ccc(F)cc1O |  | 71 | > 704 | 
O=C(/C=C/c1ccc(Cl)cc1)c1ccccc1O |  | 160 | > 312 | IC50 [8]: Not Active
O=C(/C=C/c1ccc(Cl)cc1)c1ccc(O)cc1O |  | 5.1 | 971 | IC50 [12]: 4950 nM; IC50 [7]: Not Active; inhibition (INH) [10]: 55.12%; inhibition (INH) [11]: 61.38%
COc1ccc(C(=O)/C=C/c2ccc(OCc3ccccc3)cc2)cc1 | Not Active | 450 | > 44 | 
O=C(/C=C/c1ccc(Cl)cc1)c1ccc(OCc2ccccc2)cc1 | Not Active |  |  | 
COc1ccc(C(=O)/C=C/c2ccc(Cl)cc2)cc1 | Not Active | 54 | > 370 | 
CC(C)=CCOc1ccc(C(=O)/C=C/c2ccc(Cl)cc2)c(O)c1 | Not Active | 1250 | > 16 | 
